Each block holds one molecule with its values, some of them ahead of it. Calls of active or inactive are those of the source. The rule behind the calls is not given here.
Assays:
[1] = biological target: T1, Amine oxidase [flavin-containing] A (Homo sapiens, UniProt P21397); experiment: Inhibition of recombinant human MAO-A expressed in baculovirus infected BTITN-5B1-4 insect cells using p-tyramine as substrate at 100 uM incubated for 10 mins followed by substrate addition measured after 15 mins by Amplex Red assay; details: bti-tn-5b1-4, 25 min
T1 sequence (P21397 whole entry): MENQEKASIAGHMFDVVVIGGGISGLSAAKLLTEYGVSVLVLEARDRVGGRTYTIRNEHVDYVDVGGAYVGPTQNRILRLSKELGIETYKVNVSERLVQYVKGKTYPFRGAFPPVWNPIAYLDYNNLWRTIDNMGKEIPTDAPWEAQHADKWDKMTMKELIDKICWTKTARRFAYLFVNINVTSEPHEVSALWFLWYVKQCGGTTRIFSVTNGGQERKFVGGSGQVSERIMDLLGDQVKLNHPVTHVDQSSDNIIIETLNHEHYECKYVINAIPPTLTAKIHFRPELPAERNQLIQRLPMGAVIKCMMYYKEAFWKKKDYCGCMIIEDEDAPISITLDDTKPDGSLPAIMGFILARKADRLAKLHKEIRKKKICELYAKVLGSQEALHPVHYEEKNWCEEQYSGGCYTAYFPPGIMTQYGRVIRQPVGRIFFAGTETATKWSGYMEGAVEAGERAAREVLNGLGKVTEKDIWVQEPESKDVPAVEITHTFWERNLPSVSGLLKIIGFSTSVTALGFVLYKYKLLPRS
Outline: (§1)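 Microsomal hMAO-A from baculovirus-infected BTI-TN 5B1-4 cells, 1.1 μg protein, in 0.05 M sodium phosphate pH 7.4, preincubated with compound 10 min at 37 °C. Started with 200 μM Amplex Red, 1 U/mL HRP and 1 mM p-tyramine (final). Resorufin fluorescence (ex 545/em 590 nm) read over 15 min at 37 °C; background without enzyme subtracted; vehicle controls run.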

SH-SY5Y = experiment: Neurotoxicity against human SH-SY5Y cells assessed as reduction in cell viability at 100 uM incubated for 24 hrs by MTT assay; assay type: functional, cell-based
Outline: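 SH-SY5Y cells in Ham's F12/EMEM 1:1 with 15% FBS, seeded at 2×10^5 cells/mL and grown 24 h. Treated with 100 μM compound (1% DMSO) for 24 h, then MTT for 2 h; formazan dissolved in DMSO and absorbance read at 540 nm. Viability as % of vehicle control; at least 3 experiments, ANOVA with Bonferroni test.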

[2] = biological target: T1, Amine oxidase [flavin-containing] A; experiment: Inhibition of recombinant human MAO-A expressed in baculovirus infected BTITN-5B1-4 insect cells using p-tyramine as substrate incubated for 10 mins followed by substrate addition measured after 15 mins by Amplex Red assay; design: species or system BTI-TN-5B1-4
[3] = biological target: T2, Amine oxidase [flavin-containing] B (Homo sapiens, UniProt P27338); experiment: Inhibition of recombinant human MAO-B expressed in baculovirus infected BTITN-5B1-4 insect cells using p-tyramine as substrate incubated for 10 mins followed by substrate addition measured after 15 mins by Amplex Red assay; design: species or system BTI-TN-5B1-4
T2 sequence (P27338 whole entry): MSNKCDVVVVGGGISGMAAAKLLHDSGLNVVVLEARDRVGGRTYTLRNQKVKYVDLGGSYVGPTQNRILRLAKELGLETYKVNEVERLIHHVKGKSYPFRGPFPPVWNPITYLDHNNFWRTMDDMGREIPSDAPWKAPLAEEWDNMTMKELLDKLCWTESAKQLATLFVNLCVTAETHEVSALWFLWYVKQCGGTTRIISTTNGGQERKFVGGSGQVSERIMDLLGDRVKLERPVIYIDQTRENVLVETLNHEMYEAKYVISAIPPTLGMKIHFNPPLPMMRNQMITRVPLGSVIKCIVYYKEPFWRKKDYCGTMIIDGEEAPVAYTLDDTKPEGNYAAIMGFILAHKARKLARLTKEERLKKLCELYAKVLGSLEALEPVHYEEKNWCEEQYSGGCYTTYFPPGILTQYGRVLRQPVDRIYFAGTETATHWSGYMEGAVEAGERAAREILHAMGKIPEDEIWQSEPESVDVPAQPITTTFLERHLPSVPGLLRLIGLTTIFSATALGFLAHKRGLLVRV

[4] = biological target: T1, Amine oxidase [flavin-containing] A; experiment: Inhibition of recombinant human MAO-A expressed in baculovirus infected BTITN-5B1-4 insect cells using p-tyramine as substrate at 100 uM incubated for 10 mins followed by substrate addition measured after 15 mins by Amplex Red assay relative to control; details: BTI-TN-5B1-4, human, 25 min; outline: as §1
[5] = Metabolic stability in human liver microsomes assessed as half life at 1 uM measured upto 60 mins by UPLC-MS/MS analysis; assay type: ADME, Microsome
[6] = Metabolic stability in mouse liver microsomes assessed as compound remaining at 1 uM measured upto 60 mins by UPLC-MS/MS analysis; assay type: ADME, Microsome; details: read-out: Stability
[7] = Chemical stability of compound in NaH2PO4/NaHPO4 at pH 7.4 assessed as compound remaining at 10 uM incubated overnight by UPLC-MS/MS analysis; assay type: physicochemical; details: NaH2PO4/NaHPO4 buffer, read-out: Stability
Outline: (§2)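 Overnight incubation at room temperature, 10 μM final. Buffers: pH 3.5 CH₃COONa/CH₃COOH 0.1 M; pH 7.4 NaH₂PO₄/NaHPO₄ 10 mM; pH 10.4 NaHCO₃/Na₂CO₃ 0.5 M. Aliquots taken at t = 0 and after incubation, analysed by UPLC-MS/MS; expressed as % remaining.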

[8] = Metabolic stability in mouse liver microsomes assessed as half life at 1 uM measured upto 60 mins by UPLC-MS/MS analysis; assay type: ADME, Microsome
[9] = Permeability coefficient of compound incubated for 120 mins by UV-Vis spectroscopy based PAMPA-BBB assay
[10] = Metabolic stability in human liver microsomes assessed as intrinsic clearance at 1 uM measured upto 60 mins by UPLC-MS/MS analysis; assay type: ADME, Microsome; details: read-out: CLH
[11] = Metabolic stability in mouse liver microsomes assessed as intrinsic clearance at 1 uM measured upto 60 mins by UPLC-MS/MS analysis; assay type: ADME, Microsome; details: read-out: CLH
[12] = Metabolic stability in human liver microsomes assessed as compound remaining at 1 uM measured upto 60 mins by UPLC-MS/MS analysis; assay type: ADME, Microsome; details: read-out: Stability
[13] = Chemical stability of compound in CH3COONa/CH3COOH at pH 3.5 assessed as compound remaining at 10 uM incubated overnight by UPLC-MS/MS analysis; assay type: physicochemical; details: CH3COONa/CH3COOH buffer, read-out: Stability; outline: as §2
[14] = Chemical stability of compound in NaHCO3/Na2CO3 at pH 10.4 assessed as compound remaining at 10 uM incubated overnight by UPLC-MS/MS analysis; assay type: physicochemical; details: NaHCO3/Na2CO3 buffer, read-out: Stability; outline: as §2
[15] = biological target: T2, Amine oxidase [flavin-containing] B; experiment: Inhibition of recombinant human MAO-B expressed in baculovirus infected BTITN-5B1-4 insect cells using p-tyramine as substrate at 100 uM incubated for 10 mins followed by substrate addition measured after 15 mins by Amplex Red assay relative to control; details: BTI-TN-5B1-4, human, 25 min
[16] = biological target: T2, Amine oxidase [flavin-containing] B; experiment: Inhibition of recombinant human MAO-B expressed in baculovirus infected BTITN-5B1-4 insect cells using p-tyramine as substrate at 100 uM incubated for 10 mins followed by substrate addition measured after 15 mins by Amplex Red assay; details: bti-tn-5b1-4, 25 min

Structure (SMILES): Cc1cc(=O)oc2c(NC(=O)Oc3ccccc3)c(O)ccc12
- inhibition (INH) [1]: Not Active
- Activity (SH-SY5Y): Active

Structure (SMILES): Cc1cc(=O)oc2c(NC(=O)OCc3ccccc3)c(O)ccc12
- IC50 [2]: 17.2 µM

Structure (SMILES): Cc1cc(=O)oc2c(NC(=O)OC(C)C)c(O)ccc12
- IC50 [2]: 1.88 µM

Structure (SMILES): Cc1cc(=O)oc2c(NC(=O)c3ccco3)c(O)ccc12
- IC50 [3]: 17.3 µM
- inhibition at 100 µM [4]: 50%

Structure (SMILES): C=CC(=O)Nc1c(O)ccc2c(C)cc(=O)oc12
- IC50 [2]: 38.1 µM
- IC50 [3]: 16.3 µM

Structure (SMILES): Cc1ccc(C(=O)Nc2c(O)ccc3c(C)cc(=O)oc23)cc1
- half-life at 1 µM [5]: 6.84 min
- remaining at 1 h, 1 µM [6]: 8.3%
- remaining at 10 µM [7]: 113%
- half-life at 1 µM [8]: 17.1 min
- Papp at 2 h [9]: 8.6 ×10⁻⁶ cm/s
- microsomal CLint at 1 µM [10]: 196 µL/min/mg
- microsomal CLint at 1 µM [11]: 131 µL/min/mg
- remaining at 1 h, 1 µM [12]: 0.5%
- remaining at 10 µM [13]: 98%
- remaining at 10 µM [14]: 118%

Structure (SMILES): Cc1cc(=O)oc2c(NC(=O)OCC(C)C)c(O)ccc12
- inhibition (INH) [1]: Not Active
- inhibition (INH) [16]: Not Active

Structure (SMILES): Cc1cc(=O)oc2c(NC(=O)C(C)C)c(O)ccc12
- inhibition (INH) [1]: Not Active
- IC50 [3]: 31 µM
- inhibition (INH) [16]: Not Active

Structure (SMILES): COc1cc(C(=O)Nc2c(O)ccc3c(C)cc(=O)oc23)cc(OC)c1OC
- inhibition at 100 µM [15]: 50%
- inhibition (INH) [1]: Not Active
- IC50 [3]: 68.3 µM

Structure (SMILES): CCC(=O)Nc1c(O)ccc2c(C)cc(=O)oc12
- inhibition (INH) [1]: Not Active
- IC50 [3]: 52.7 µM
- inhibition (INH) [16]: Not Active

Structure (SMILES): Cc1cc(=O)oc2c(NC(=O)CC(C)(C)C)c(O)ccc12
- inhibition (INH) [1]: Not Active
- IC50 [3]: 7.35 µM

Structure (SMILES): O=C(NCCN1CCOCC1)c1ccc(Cl)cc1 [MOCLOBEMIDE]
- inhibition at 100 µM [15]: 50%

Next, values leading:

- inhibition at 100 µM [15]: 50%
- inhibition (INH) [1]: Not Active
Structure (SMILES): COC(=O)Nc1c(O)ccc2c(C)cc(=O)oc12

- IC50 [2]: 9.19 µM
Structure (SMILES): Cc1cc(=O)oc2c(NC(=O)OCCl)c(O)ccc12

- inhibition (INH) [1]: Not Active
- IC50 [3]: 85.9 µM
Structure (SMILES): Cc1cc(=O)oc2c(NC(=O)CCl)c(O)ccc12

- IC50 [2]: 0.022 µM
Structure (SMILES): Cc1cc(=O)oc2c(NC(=O)/C=C/c3ccccc3)c(O)ccc12

- Papp at 2 h [9]: 4.9 ×10⁻⁶ cm/s
- inhibition (INH) [16]: Not Active
Structure (SMILES): CCOC(=O)Nc1c(O)ccc2c(C)cc(=O)oc12
